Reference: ChEMBL document CHEMBL1143667, “Synthesis and pharmacological evaluation of 6,7-indolo/thiazolo-morphinans--further SAR of levorphanol” (J Med Chem, 2007)
Activity calls are given as the source filed them. The calls are words filed in the database; no cut-off is given here.

Experiments:
Mu-type opioid receptor [1] = target: T1, Mu-type opioid receptor (Homo sapiens, UniProt P35372); assay: Displacement of [3H]DAMGO from human mu opioid receptor expressed in CHO membrane; assay type: cell membranes
Outline: (§1)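 CHO membranes (0.5 mg protein/sample) incubated 60 min at 25 °C with [3H]DAMGO (µ) or [3H]U69,593 (κ) and 12 compound concentrations in 1 mL 50 mM Tris-HCl, pH 7.5. Nonspecific binding with 10 µM naloxone. Mean ± SEM of three experiments in triplicate.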

[2] = target: T2, Kappa-type opioid receptor (Homo sapiens, UniProt P41145); assay: Displacement of [3H]U-69593 from human kappa opioid receptor expressed in CHO membrane; assay type: cell membranes; outline: as §1
[3] = target: T3, Delta-type opioid receptor (Homo sapiens, UniProt P41143); assay: Agonist activity at human delta opioid receptor expressed in CHO membrane assessed as stimulation of [35S]GTP-gamma-S binding; assay type: functional, cell membranes
[4] = target: Opioid receptors; mu & kappa (Homo sapiens) (UniProt P41145+P35372); assay: Selectivity for human kappa opioid receptor over human mu opioid receptor; assay type: protein assay
[5] = target: T3, Delta-type opioid receptor; assay: Antagonist activity at human delta opioid receptor expressed in CHO membrane assessed as inhibition of SNC80-induced [35S]GTPgammaS binding; assay type: functional, cell membranes
[6] = target: T2, Kappa-type opioid receptor; assay: Agonist activity at human kappa opioid receptor expressed in CHO membrane assessed as stimulation of [35S]GTP-gamma-S binding; assay type: functional, cell membranes
Outline: (§2)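 Membranes from CHO cells stably expressing human κ (15 µg protein/tube) or µ (7.5 µg/tube) receptor; 12 agonist concentrations, 60 min at 30 °C in Tris-HCl/MgCl2/NaCl/EGTA buffer pH 7.4 with 3 µM GDP and [35S]GTPγS (0.8 nM). Nonspecific binding with 10 µM unlabeled GTPγS; filtration, scintillation counting. Stimulation as % over basal; at least three experiments in triplicate.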

[7] = target: T3, Delta-type opioid receptor; assay: Displacement of [3H]naltrindole from human delta opioid receptor expressed in CHO membrane; assay type: cell membranes
Outline: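 CHO membranes (0.5 mg protein/sample) incubated at 25 °C with δ-specific radioligand and 12 compound concentrations in 1 mL 50 mM Tris-HCl, pH 7.5; nonspecific binding with 10 µM naloxone. Three experiments in triplicate.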

[8] = target: T2, Kappa-type opioid receptor; assay: Antagonist activity at human kappa opioid receptor expressed in CHO membrane assessed as inhibition of U50488-induced [35S]GTP-gamma-S binding; assay type: functional, cell membranes
Outline: (§3)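 Antagonism measured in CHO membranes expressing κ receptor with 100 nM U50,488, or µ receptor with 200 nM DAMGO, plus test compound and 0.8 nM [35S]GTPγS, 3 µM GDP. Filtration and scintillation readout; IC50 and Imax from three experiments in triplicate.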

Mu-type opioid receptor [9] = target: T1, Mu-type opioid receptor; assay: Agonist activity at human mu opioid receptor expressed in CHO membrane assessed as stimulation of [35S]GTPgammaS binding; assay type: functional, cell membranes; outline: as §2
Mu-type opioid receptor [10] = target: T1, Mu-type opioid receptor; assay: Antagonist activity at human mu opioid receptor expressed in CHO membrane assessed as inhibition of DAMGO-induced [35S]GTP-gamma-S binding; assay type: functional, cell membranes; outline: as §3
[11] = target: Opioid receptors; delta & kappa (Homo sapiens) (UniProt P41145+P41143); assay: Selectivity for human kappa opioid receptor over human delta opioid receptor; assay type: protein assay
Sequence of Opioid receptors; delta & kappa (Homo sapiens) (P41143 whole entry, looked up): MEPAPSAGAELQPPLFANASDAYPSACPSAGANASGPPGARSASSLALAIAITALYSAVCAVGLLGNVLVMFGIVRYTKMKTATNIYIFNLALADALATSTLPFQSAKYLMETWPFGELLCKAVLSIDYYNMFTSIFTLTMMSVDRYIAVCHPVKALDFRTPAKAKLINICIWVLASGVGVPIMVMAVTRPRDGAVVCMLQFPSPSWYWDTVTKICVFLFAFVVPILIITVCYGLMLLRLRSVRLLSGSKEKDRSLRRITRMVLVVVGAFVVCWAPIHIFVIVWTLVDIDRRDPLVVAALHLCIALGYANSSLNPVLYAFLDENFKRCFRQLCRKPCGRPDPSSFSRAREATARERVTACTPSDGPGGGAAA
Sequence of Opioid receptors; delta & kappa (Homo sapiens) (P41145 whole entry, looked up): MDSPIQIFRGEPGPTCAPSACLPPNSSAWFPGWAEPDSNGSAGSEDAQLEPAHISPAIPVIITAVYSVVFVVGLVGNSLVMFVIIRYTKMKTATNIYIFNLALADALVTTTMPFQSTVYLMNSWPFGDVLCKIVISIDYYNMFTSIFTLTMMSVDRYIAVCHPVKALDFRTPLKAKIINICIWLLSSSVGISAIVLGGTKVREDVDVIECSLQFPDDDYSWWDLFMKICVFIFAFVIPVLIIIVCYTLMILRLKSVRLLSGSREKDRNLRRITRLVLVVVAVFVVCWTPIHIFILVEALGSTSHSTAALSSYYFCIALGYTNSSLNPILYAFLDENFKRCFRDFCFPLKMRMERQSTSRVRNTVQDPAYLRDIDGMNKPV

T1 sequence (P35372 whole entry): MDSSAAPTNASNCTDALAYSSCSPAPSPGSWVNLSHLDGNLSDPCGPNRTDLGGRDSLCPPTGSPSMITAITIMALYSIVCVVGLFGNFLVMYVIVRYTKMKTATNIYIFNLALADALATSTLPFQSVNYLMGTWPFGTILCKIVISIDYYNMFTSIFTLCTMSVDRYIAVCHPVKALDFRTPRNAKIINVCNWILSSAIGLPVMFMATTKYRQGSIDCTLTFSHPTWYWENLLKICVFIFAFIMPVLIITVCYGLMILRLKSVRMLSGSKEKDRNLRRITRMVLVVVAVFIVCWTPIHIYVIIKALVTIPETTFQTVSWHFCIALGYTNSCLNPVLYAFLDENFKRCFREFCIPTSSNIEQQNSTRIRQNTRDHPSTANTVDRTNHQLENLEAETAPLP
Sequence of Opioid receptors; mu & kappa (Homo sapiens) (P35372 whole entry, looked up): as the sequence (P35372 whole entry) above
Sequence of Opioid receptors; mu & kappa (Homo sapiens) (P41145 whole entry, looked up): as the sequence (P41145 whole entry, looked up) above
T2 sequence (P41145 whole entry): as the sequence (P41145 whole entry, looked up) above
T3 sequence (P41143 whole entry): as the sequence (P41143 whole entry, looked up) above

| SMILES | Ki (Mu-type opioid receptor [1]) | Ki [2] | EC50 [3] | Emax [3] | Ratio Ki [4] | Activity [5] | EC50 [6] | Emax [6] | Ki [7] | Activity [8] | EC50 (Mu-type opioid receptor [9]) | Emax (Mu-type opioid receptor [9]) | IC50 (Mu-type opioid receptor [10]) | Imax (Mu-type opioid receptor [10]) | Ratio Ki [11] | IC50 [5] | Imax [5] | IC50 [8] | Imax [8] |
| --- | --- | --- | --- | --- | --- | --- | --- | --- | --- | --- | --- | --- | --- | --- | --- | --- | --- | --- | --- |
| COc1ccc2c(c1)[C@]13CCN(CC4CC4)[C@H](C2)[C@@H]1Cc1c([nH]c2ccccc12)C3 | 5.9 nM | 1.4 nM | 1.5 nM | 56% | 4 | inactive | 24 nM | 68% | 1.5 nM | inactive | 1.7 nM | 72% | 440 nM | 43% | 1 | – | – | – | – |
| Oc1ccc2c(c1)[C@]13CCN(CC4CCC4)[C@H](C2)[C@@H]1Cc1c([nH]c2ccccc12)C3 | 3.9 nM | 1 nM | 0.8 nM | 37% | 4 | – | 190 nM | 87% | 0.17 nM | inactive | 110 nM | 68% | – | 23% | 0.2 | 0.6 nM | 55% | – | – |
| Nc1nc2c(s1)C[C@H]1[C@H]3Cc4ccc(O)cc4[C@@]1(CCN3CC1CCC1)C2 | 0.37 nM | 0.14 nM | 2.5 nM | 51% | 3 | inactive | 2.6 nM | 40% | 1.1 nM | – | 2.6 nM | 33% | 26 nM | 68% | 8 | – | – | 93 nM | 44% |
| COc1ccc2c(c1)[C@]13CCN(C)[C@H](C2)[C@@H]1Cc1c([nH]c2ccccc12)C3 | 340 nM | 390 nM | – | – | 0.9 | – | – | – | 35 nM | – | – | – | – | – | 0.1 | – | – | – | – |
| Nc1nc2c(s1)C[C@H]1[C@H]3Cc4ccc(O)cc4[C@@]1(CCN3CC1CC1)C2 | – | 0.07 nM | 0.17 nM | 49% | – | inactive | 0.34 nM | 37% | 0.23 nM | inactive | – | – | – | – | – | – | – | – | – |
| Oc1ccc2c(c1)[C@]13CCN(CC4CC4)[C@H](C2)[C@@H]1Cc1c([nH]c2ccccc12)C3 | 1.1 nM | 0.64 nM | 0.16 nM | 22% | 2 | – | 61 nM | 67% | 0.19 nM | – | 92 nM | 47% | 12 nM | 84% | 0.3 | 1.2 nM | 73% | 17 nM | 49% |
| COc1ccc2c(c1)[C@]13CCN(CC4CCC4)[C@H](C2)[C@@H]1Cc1c([nH]c2ccccc12)C3 | 330 nM | 89 nM | 23 nM | 54% | 4 | inactive | – | – | 8.7 nM | – | – | – | – | – | 0.1 | – | – | – | – |
| CN1CC[C@]23Cc4nc(N)sc4C[C@H]2[C@H]1Cc1ccc(O)cc13 | 0.49 nM | 2.2 nM | 8.4 nM | 67% | 0.2 | inactive | 21 nM | 44% | 4.2 nM | inactive | 140 nM | 42% | – | 45% | 2 | – | – | – | – |
| CN1CC[C@]23Cc4[nH]c5ccccc5c4C[C@H]2[C@H]1Cc1ccc(O)cc13 | 22 nM | 14 nM | 0.47 nM | 23% | 1.6 | – | – | – | 0.35 nM | – | – | – | – | – | 0.03 | 1.5 nM | 45% | – | – |
